Hits are enriched below; roughly 0.74% of the tested compounds scored in any of these assays.
Diaphorase inh = diaphorase inhibitors and chemical oxidizers, primary screen, counter-screen for diaphorase-coupled primary assays, biochemical, uHTS, resorufin fluorescence; diaphorase resazurin-to-resorufin fluorescence, NADH, 16 min; bacterial (C. kluyveri) enzyme, not human; inhibition, % at 20 µM; actives 0.69% (n = 190,000); AID 1217, 2008;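 active = primary screen inhibition at 20 µM above a set limit, cut at about 50% in these data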;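 note: plate controls were DMSO with full reaction for no effect and wells lacking NADH for full effect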
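Test system: diaphorase enzyme from Clostridium kluyveri; amount: diaphorase at 0.14 U/mL in enzyme working solution; detection: fluorescence of resorufin formed from resazurin, Ex 544/Em 590 nm; times: reaction incubation of 16 min at room temperature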
HKDC1 inhibitor = HKDC1 hexokinase inhibitors, primary screen, biochemical, fluorescence, uHTS; recombinant HKDC1, G6PDH/diaphorase resazurin coupled fluorescence; Q2TB90; actives 0.16% (n = 340,000); AID 493160, 2011; inhibition, % at 20 µM;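 active = inhibition above about 35% when tested at 20 µM, limit read from the data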;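 note: plate controls were DMSO wells with enzyme for no effect and DMSO wells lacking enzyme for full effect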
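Incubation: 90 min at room temperature in dark / Material: recombinant HKDC1 (HK5) hexokinase enzyme, produced in-house / Quantity: enzyme 5 µg/mL final / Compound: one dose of 20 µM, 1% DMSO / Reagent: glucose and ATP substrates / Buffer or medium: Tris pH 8.0 buffer with MgCl2, Tween-20, BSA, BME / Technique: resorufin fluorescence at 613 nm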
Arbovirus inh = antivirals against arbovirus infection, primary screen, cell-based, full library, 10K replicate subset; arbovirus infection cell-based antiviral screen; inhibition, % at 10 µM; actives 0.37% (n = 200,000); AID 1251, 2008; in the data active = inhibition above about 30%
Diaphorase act = compounds boosting diaphorase resazurin reduction – biochemical, uHTS, resorufin fluorescence, counter-screen for diaphorase-coupled primary assays, primary screen; Diaphorase/resazurin coupled assay, 16 min; active compounds read high; 1 = vehicle wells, 0 = NADH-free wells; activation factor at 20 µM; actives 0.005% (n = 190,000);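 active = diaphorase activity raised at least twofold by the compound at 20 µM; inactive = activation factor below 2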
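Material: bacterial diaphorase enzyme (C. kluyveri); amount: enzyme 0.07 U/mL final; reagent: NADH substrate 0.114 mM plus resazurin dye 0.1 mM, final; doses: single compound dose of 20 µM, 1% DMSO final; timing: 16 min enzyme reaction, ambient temperature; measured by: fluorescence of resorufin, 544 nm excitation, 590 nm emission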
G6PDH CS = L. mesenteroides G6PDH inhibitors, counter-screen for G6PDH-coupled screening assays, biochemical, Leuconostoc mesenteroides enzyme; glucose-6-phosphate dehydrogenase [Leuconostoc mesenteroides]; Purified L. mesenteroides G6PDH, diaphorase/resazurin coupled fluorescence, 45 min; inhibition, % at 5 µM; actives 0.12% (n = 200,000); in the data active = inhibition above about 50%
An asterisk follows results filed as active; . = not tested or not shown.

SMILES	Diaphorase inh	HKDC1 inhibitor	Arbovirus inh	Diaphorase act	G6PDH CS
Cc1ccc(NC2c3ncccc3C(=O)N2C2CCCCC2)cc1 (stereo not drawn)	2	14	11	1	-2
N#Cc1c(NCCCO)nc(NCc2ccccc2)c2c1CCN(Cc1ccccc1)C2	56*	9	-44	0.4	40
COc1ccc(S(=O)(=O)Oc2ccc3ccccc3c2)cc1	19	-6	-9	0.8	-10
C=CCN1C2CCCC1CC(NC(=O)Nc1cc(C)cc(C)c1)C2 (stereo not drawn)	7	-12	0	0.9	8
O=C1c2ccccc2C(=O)c2c1ccc(O)c2O	.	11	.	.	.
CC(/C=N/n1c(-c2cc(C)[nH]n2)n[nH]c1=S)=C\c1ccccc1	51*	16	8	0.5	4
Cc1ccc(S(=O)(=O)NCC(=O)N(c2ccccc2)C(C(=O)NCc2ccccc2)c2ccco2)cc1 (stereo not drawn)	51*	-1	-10	0.5	6
O=C1NC(=S)S/C1=C\c1cc2ccccc2nc1N1CCCCC1	.	11	.	.	.
CCC1=NN2C(=N)/C(=C\c3cccn3-c3ccc(OC)cc3)C(=O)N=C2S1	28	-4	30	0.7	-3
O=C1/C(=C\c2ccc(O)c(O)c2)C(c2ccccc2)=NN1c1ccccc1	65*	12	-35	0.4	17
Cc1cc(N2C(=O)C=CC2=O)c([N+](=O)[O-])cc1C	20	-15	0	0.8	6
CNc1ccc(Br)cc(C(=O)/C=C/c2cccc(OC)c2)c1=O	50*	26	13	0.5	24
CC12CCC(C(=O)N(CSC(=S)N/N=C\c3ccccc3O)C1=O)C2(C)C (stereo not drawn)	57*	-26	-8	0.4	5
COC(=O)c1ccc(C2=NOC(C)(c3nnc(Cc4ccccc4)o3)C2)cc1 (stereo not drawn)	.	1	.	.	.
C=CC[C@H](CC(=O)NCCO)C(=O)N[C@H](COC(=O)[C@@H](CC=C)Cc1ccc(F)cc1)c1ccccc1	.	-5	.	.	.
O=C(Cc1cccc(NC(=O)C2CCCN(C(=O)C3CCC3)C2)c1)Nc1ccc(C(=O)N2CCCCC2)cc1 (stereo not drawn)	.	-4	.	.	.
Cc1nc2ccc(Cl)cc2nc(C)/c1=N\O	58*	2	-9	0.4	33
COc1ccc(NS(=O)(=O)c2cccc(C(=O)N(C)Cc3ccc(SC)cc3)c2)cc1	.	4	.	.	.
CC(=O)NC(c1ccc(C)cc1)c1cc([N+](=O)[O-])c2cccnc2c1O (stereo not drawn)	60*	20	-25	0.4	61*
COc1cc(C2Nc3ccc4ncccc4c3C3=C2C(=O)CCC3)cc(OC)c1O (stereo not drawn)	44	15	-12	0.6	50*
Cn1c(=O)c(C(=S)NC(=O)C2CC2)c(N)n(Cc2ccccc2)c1=O	66*	.	2	0.3	-35
C=CCn1c(SCC(=O)c2ccc(F)cc2)nnc1-c1ccc2c(c1)OCO2	2	-2	-6	1	-2
CN(C)CCOC(=O)c1ccc2[nH]c3c(c2c1)CSCC3	.	-4	.	.	.
O=C(N/N=C/c1ccc(N2CCOCC2)o1)c1cccc([N+](=O)[O-])c1	76*	17	-6	0.2	8
CC(=NNc1nc2ccccc2o1)c1ncccn1	.	-11	.	.	.
SMILES	Diaphorase inh	HKDC1 inhibitor	Arbovirus inh	Diaphorase act	G6PDH CS
CCCCCc1ccc(C(=O)CCCC)c(=S)[nH]1	57*	-16	-2	0.4	4
O=S(=O)(c1ccc(Cl)cc1)N1CCN(S(=O)(=O)N2CCCCCC2)CC1	-22	-3	-5	1.2	11
CCc1cc2c(cc3c(=O)n(CC(=O)N4CCN(C)CC4)ncn32)s1	.	-5	.	.	.
O=C(c1ccc(S(=O)(=O)c2ccccc2)cc1)N1CCc2ccccc2C1	51*	-11	15	0.5	6
O=C(O)CCC(=O)N1CCN(Cc2ccc3c(c2)OCO3)CC1	.	-5	.	.	.
O=[N+]([O-])c1cc(/C=N/n2c(-c3ccncc3)n[nH]c2=S)ccc1Cl	53*	6	11	0.5	12
CC(=O)NC(c1ccco1)c1ccc2cccnc2c1O (stereo not drawn)	53*	-13	-24	0.5	42
